Results as given in the EternaBench riboswitch data.

What was measured:
[1] = tested on: MS2 coat protein; assay: apparent Kd, MS2 coat protein; higher = weaker binding; RNA-MaP array; theophylline 2 mM where present
Summary of the method: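 Designs were transcribed by stalled E. coli RNA polymerase on Illumina sequencing-chip clusters. They were titrated with SNAP-549-labelled MS2 coat protein from 0.7 or 1.5 nM, doubling to 3 µM, without and then with constant ligand. Buffer: 100 mM Tris-HCl pH 7.5, 80 mM KCl, 4 mM MgCl2, BSA, DTT, yeast tRNA, Tween-20. Green signal was normalised to red-channel RNA signal and control-cluster median Fmax. Apparent Kd is the median of filtered per-cluster binding-curve fits.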

[2] = tested on: MS2 coat protein; assay: apparent Kd, MS2 coat protein; higher = weaker binding; RNA-MaP array
Summary of the method: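 Designed RNAs were transcribed on an Illumina sequencing chip from sequenced DNA templates. They were incubated at room temperature with fluorescently labeled MS2 coat protein at 1.5 nM to 3 μM, for 0.8–1.5 h at the lowest to 10–20 min at the highest concentrations, in Tris-HCl pH 7.5 buffer with KCl, MgCl2, BSA, DTT, tRNA and Tween20, with or without input ligand. Apparent Kd is the median of per-cluster binding-curve fits. Designs measured on fewer than 10 clusters were excluded.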

[3] = designed as: OFF switch for theophylline, no ligand
[4] = ligand present: theophylline, designed as: OFF switch for theophylline
[5] = designed as: ON switch for theophylline, no ligand
[6] = ligand present: theophylline, designed as: ON switch for theophylline
[7] = designed as: OFF switch for flavin mononucleotide, no ligand
[8] = ligand present: flavin mononucleotide, designed as: OFF switch for flavin mononucleotide
[9] = designed as: ON switch for flavin mononucleotide, no ligand
[10] = ligand present: flavin mononucleotide, designed as: ON switch for flavin mononucleotide

Sequence: GAUGAACAUACUGAUACCAGUGUACUGACAUGAGGAUCACCCAUGUUGGGUUUUGUUGUACACCCUUGGCAGCAGAAUGUUUAUC
- apparent Kd [1, 3]: 72.2 nM
- apparent Kd [1, 4]: 78.9 nM

Sequence: CGGUUUGUGAUGGAUACCAGCAGAGAAAACGUUUAUCCUAACAUGAGGAUCACCCAUGUAUGCCCUUGGCAGCUGUUGUGGGCUG
- apparent Kd [1, 3]: 44.7 nM
- apparent Kd [1, 4]: 45.6 nM

Sequence: ACGACGCAUAGUGAUACCAGUAGAACAUGAGGAUCACCCAUGUCUGUGGCGCUCCGCCUCUGCCCUUGGCAGCACUAUGCGUCAG
- apparent Kd [1, 5]: 12.4 nM
- apparent Kd [1, 6]: 18.6 nM

Sequence: ACAUGUCUUAUAGAUACCAGACAGGACAUGAGGAUCACCCAUGUAAUGUAUACAUGCAGAGUCCCUUGGCAGCUAAGGUCAUAGA
- apparent Kd [1, 5]: 77.6 nM
- apparent Kd [1, 6]: 66.3 nM

Sequence: AACCGAGGCUAUCCACAAAGAAAAUGUGAUACCAGAAUAAUUUUAUUCCCUUGGCAGCAUGACAUGAGGAUCACCCAUGUGUCUU
- apparent Kd [1, 5]: 32.3 nM
- apparent Kd [1, 6]: 35.6 nM

Sequence: UAAAACAUGAGGAUCACCCAUGUAAUUGAUACCAGAGUGAUGAUCCUCCCUUGGCAGCAAAUAACGCAUUGGAAACAAUGCGAAA
- apparent Kd [1, 5]: 56.4 nM
- apparent Kd [1, 6]: 189 nM

Sequence: CUCUGGUGCUGAGUGAGUGUCGUGACUGAUACCAGAUGCCUUUACAUCCCUUGGCAGCAGUACAUGAGGAUCACCCAUGUAUUCC
- apparent Kd [1, 3]: 22.1 nM
- apparent Kd [1, 4]: 182 nM

Sequence: GAAACGUAGGUGGAGCGGUGAAAUGGCGAUACCAGCGUGGAAACAUGCCCUUGGCAGCGUUAGAACAUGAGGAUCACCCAUGUUU
- apparent Kd [1, 3]: 13.3 nM
- apparent Kd [1, 4]: 58.2 nM

Sequence: CGCUACAUAGCGGCCGCCACUGUCAUGGCUACGAUAGGUCACUCGUACAUGAGGAUCACCCAUGUCAGGACCGGGCUAUCCUCGC
- apparent Kd ([2]; designed as: OFF switch for tryptophan, no ligand): 92.9 nM
- apparent Kd ([2]; ligand present: tryptophan, designed as: OFF switch for tryptophan): 203 nM

Sequence: AUUAGAAUGCGAGGAUAUGGUAAAUUCAUGCAUCCAGAAGGCGCGUCAGUAGAACAUGAGGAUCACCCAUGUGAUUGUUGUGGC
- apparent Kd [2, 7]: 22.8 nM
- apparent Kd [2, 8]: 26.9 nM

Sequence: GCGGGAGAUCAGAAGGCUAUAACGUUUCACAUGAGGAUCACCCAUGUGGGCUCCUAGGGAUGGAUAGAGGAUAUGACCGAAUAU
- apparent Kd [2, 7]: 12.9 nM
- apparent Kd [2, 8]: 13.3 nM

Sequence: AGAUCGCUGACCGCGGGAGAUGCGCAGGAUACCAGCCUAAUGUCCGGCCCUUGGCAGCCUGUAACAUGAGGAUCACCCAUGUGAA
- apparent Kd [2, 3]: 17.1 nM
- apparent Kd [2, 4]: 31 nM

Sequence: GCUGCACAUGAGGAUCACCCAUGUACCCUACUGAGAGGAUAUGUGAUCCGUUAGCAAUCCACAGAAGGCUCGGUUC
- apparent Kd [2, 9]: 51.2 nM
- apparent Kd [2, 10]: 10.5 nM

Sequence: AUAAACCUAACAUGAGGAUCACCCAUGUCCUCCGUCGGUCGAAGAAGGAGUAAUGCUUAUUUUUACUAGGAUAUUCGUAAUCAC
- apparent Kd [2, 7]: 90.2 nM
- apparent Kd [2, 8]: 216 nM

Sequence: CACAUGUAAGGAUAUAGUGAACUAAAGCAACUAGAUGUAAACUAGAAGGUACAUGAGGAUCACCCAUGUAAAGG
- apparent Kd [2, 7]: 17.3 nM

Sequence: CCAGCGAGUUAGACCUUACAUGAGGAUCACCCAUGUUGGCGUAGAAGGACGCUCAUAAGCACUGCGUAGGAUAUACUCACCAAU
- apparent Kd [2, 7]: 7.99 nM
- apparent Kd [2, 8]: 10.4 nM

Sequence: UAAGACGCAGGAUAUACAUGAGGAUCACCCAUGUGCAUACAAGUCAAGAGGUACAUAAGUAGAAGGGCGUGGAU
- apparent Kd [2, 7]: 9.42 nM
- apparent Kd [2, 8]: 14.7 nM

Sequence: GUUGUCAUCCAAGGAUAUUGUAAAAGGAGUGGGCAAGAAGGUGGAGAGCAUUGAUGAAGGUACACAUGAGGAUCACCCAUGUUC
- apparent Kd [2, 9]: 33.6 nM
- apparent Kd [2, 10]: 14.8 nM

Sequence: CUAAAACAUGAGGAUCACCCAUGUGUUUAGCGCAGAGGAUAUUGGGAUUGGUUGCUCGCUCAAGAAGGCUGAUUGG
- apparent Kd [2, 9]: 8.55 nM
- apparent Kd [2, 10]: 7.02 nM

Sequence: CCAGAAGCAGGAUAUACAUGAGGAUCACCCAUGUUAAACAAUAUGACGAGCAUAGUCAGUAGAAGGGCAACUCA
- apparent Kd [2, 7]: 18.8 nM
- apparent Kd [2, 8]: 16.1 nM

Sequence: AUUGAACAUGAGGAUCACCCAUGUGCGGGUGGUAUAGGAUAUGCAGGAUCCUAAGAGUAAGCAGAAGGAUACACCG
- apparent Kd [2, 9]: 445 nM
- apparent Kd [2, 10]: 33.4 nM
